CHT allo act – CHT positive allosteric modulators, primary screen, cell-based, membrane potential dye, choline EC20 | B-score at 10 µM | CHT-expressing cells; hits give high values; LV-AA mutant CHT in HEK293 cells | actives 0.49% (n = 310,000) | High affinity choline transporter 1 (Homo sapiens), Q9GZV3 | AID 488977, 2010;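 active means initial fluorescence not abnormally high and integrated response B-score, plate-corrected, over 3 SD above library mean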
Cl transport mod – KCC2 cotransporter modulators, thallium flux, primary screen, cell-based, HEK293 KCC2, FluoZin-2 fluorescence, MLSMR; Solute carrier family 12 member 5 (Homo sapiens), Q9H2X9; KCC2 cells, thallium flux FluoZin-2 fluorescence; B-score of Tl+ flux slope (higher = more flux/activation; lower = inhibition) at 10 µM; actives 2.2% (n = 190,000);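 active means thallium flux slope and its plate-corrected score both differing from the plate sample mean at a set confidence after two filtering rounds, in either direction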;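 further: slope of fluorescence scaled to starting intensity during 10 to 20 s after thallium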
CHT inh – inhibitors of human choline transporter CHT | B-score at 10 µM | CHT-expressing cells, membrane potential dye, choline response; hits give low values | actives 0.86% (n = 310,000);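 active means B-score over 3 SD under the library average, and starting fluorescence ratio not unusually high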;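 further: choline stimulus applied at its EC90 after an EC20 pre-addition; B-score computed on integrated fluorescence ratio after choline addition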
Rad51 HR inh – human RAD51 strand exchange inhibitors, primary screen, biochemical, fluorescence; hRad51 DNA strand exchange, fluorescence dequenching; inhibition, % at 10 µM; actives 0.085% (n = 200,000); AID 1385, 2008;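 active means inhibition above 40% at the single screening dose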;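 further: 0% = DMSO control wells and 100% = blanks with heterologous ssDNA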
Target sequence (Q06609 whole entry, looked up): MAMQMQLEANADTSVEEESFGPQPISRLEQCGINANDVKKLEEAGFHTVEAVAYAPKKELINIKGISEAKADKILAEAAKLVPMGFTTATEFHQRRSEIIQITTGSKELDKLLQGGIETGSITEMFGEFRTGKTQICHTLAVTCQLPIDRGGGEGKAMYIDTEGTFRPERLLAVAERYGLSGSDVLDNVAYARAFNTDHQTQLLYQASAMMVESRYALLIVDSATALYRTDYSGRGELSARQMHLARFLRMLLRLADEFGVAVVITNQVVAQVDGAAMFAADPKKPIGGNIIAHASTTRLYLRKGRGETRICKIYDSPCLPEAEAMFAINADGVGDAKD
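Material: Human Rad51 nucleoprotein filaments preassembled on unlabelled ssDNA | Also added: Labelled 47-mer dsDNA for strand exchange | Dosing: Single dose, 10 µM final compound | Schedule: 30-min compound preincubation and 15-min exchange, both room temperature | Technique: Fluorescence dequenching at 485/520 nm | Measure: Percent inhibition relative to plate controls and blanks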
KCC2 secondary – KCC2 modulators in sodium-free buffer, confirmation, cell-based, HEK293 KCC2, thallium flux, secondary assay; normalised thallium flux (F/F0 slope) at 10 µM; shares compounds with Cl transport mod; FluoZin2 fluorescence; hits give high values; actives 15% (n = 3,700); AID 1713, 2009;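 active means thallium flux slope above the same plate's solvent-only control mean plus 3 SD; inconclusive means the two replicate wells disagree; inactive means no significant difference from solvent-only control wells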
KCC2 bumet counter – thallium flux persisting under bumetanide in KCC2 cells, confirmation, counter-screen for KCC2 modulator project, cell-based, HEK293 KCC2, FluoZin2, secondary assay 3 | normalized thallium flux at 10 µM | actives 49% (n = 3,700) | HEK293-KCC2 + bumetanide/ouabain; hits give high values | shares compounds with Cl transport mod;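 active means thallium entry rate above the same plate's blocked-transporter control wells by more than 3 SD; inconclusive means the two repeat wells disagree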;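 further: raw slope of fluorescence over initial fluorescence between 10 and 20 s after thallium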
KCC2 sec2 – KCC2 modulators without ouabain present, confirmation, cell-based, HEK293 KCC2, thallium flux, FluoZin2, secondary assay 2; shares compounds with Cl transport mod; thallium flux FluoZin2 fluorescence; actives lie on both sides; F/F0 rise rate, 10–20 s post-thallium; normalized thallium flux at 10 µM; actives 23% (n = 3,700); AID 1715, 2009;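 active means thallium flux slope more than 3 SD above or below the plate's solvent-only control mean, mostly below; inconclusive means the two repeat wells disagreed; inactive means no significant shift from solvent-only controls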;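 further: raw slope with 0.1% DMSO as baseline and bumetanide as block control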
HEK counter1 – thallium flux modulation in parental HEK cells, confirmation, counter-screen for KCC2 modulator project, cell-based, counterscreen 1. HEK293 parental cells, thallium flux FluoZin2, ouabain; baseline-ratio fluorescence slope, 10–20 s after thallium. shares compounds with Cl transport mod. thallium flux rate (normalised fluorescence) at 10 µM. actives 46% (n = 3,700);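 active means thallium flux rate significantly above the same plate's solvent-only control wells, beyond their mean plus 3 SD; inconclusive means the two replicate wells gave conflicting results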
KCC2 retest ouab – KCC2 inhibitors and activators, ouabain retest, confirmation, HEK-KCC2 cells; shares compounds with Cl transport mod; HEK293-KCC2, thallium flux FluoZin2 fluorescence; bidirectional: low = inhibitor, high = activator; raw Tl+ flux slope (below DMSO = inhibition, above = activation) at 10 µM; actives 48% (n = 3,700); AID 1717, 2009;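 active means thallium flux slope beyond 3 SD from same-plate DMSO control mean in most replicates, usually higher, sometimes lower; inconclusive means repeat tests gave conflicting results; inactive means no significant difference from controls in most replicates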;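 further: slope of initial-normalized fluorescence between seconds 10 and 20 after thallium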
HEK counter2 – native HEK Tl+ uptake effects, second counter-screen – HEK cells, counterscreen 2, counter-screen for KCC2 modulator project, confirmation | shares compounds with Cl transport mod | HEK293 parental, thallium flux FluoZin-2 fluorescence slope | thallium flux slope at 10 µM | actives 33% (n = 3,700) | AID 1718, 2009;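 active means thallium flux slope above the same plate's solvent-control mean plus 3 SD in both duplicate wells; inconclusive means duplicate wells that disagreed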;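 further: run without ouabain in cells lacking the KCC2 cotransporter; slope of fluorescence scaled to its starting value between 10 and 20 s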
* hit, by the source's call. A selection: hits, their analogues and other compounds. The true share with any hit is near 2.6%.

How did Cn1cnnc1SCc1ccc(C(=O)O)cc1 do in these assays?
CHT allo act: inactive; CHT inh: inactive; Rad51 HR inh: -3

What do the screens show for `O=C(NC1CCN(Cc2ccccc2)C1)c1cc(COc2ccc(F)cc2F)on1` (stereo not drawn)?
CHT allo act: inactive; CHT inh: inactive; KCC2 secondary: 0.0064; KCC2 bumet counter: 0.0048; KCC2 sec2: inconclusive; HEK counter1: 0.0074; KCC2 retest ouab: 0.019; HEK counter2: 0.0099

What do the screens show for `CC(Oc1cccc(Cl)c1)C(=O)Nc1cc(S(=O)(=O)N2CCCCC2)ccc1N1CCOCC1` (stereo not drawn)?
CHT allo act: inactive; CHT inh: inactive

What do the screens show for `Cc1ccn2cc(CCNC(=O)CC3CCCCC3)nc2c1`?
CHT allo act: inactive; Cl transport mod: 0.09; CHT inh: inactive; Rad51 HR inh: 16

How did CCOc1nc2cnccc2n(CC(=O)Nc2cccc(C)c2)c1=O do in these assays?
CHT allo act: inactive; CHT inh: inactive

How did NC(=S)N=Nc1c(O)n(CCCl)c2ccccc12 do in these assays?
CHT allo act: inactive; Cl transport mod: 13*; CHT inh: inactive; Rad51 HR inh: 0; KCC2 secondary: 0.024*; KCC2 bumet counter: 0.031*; KCC2 sec2: inconclusive; HEK counter1: 0.018*; KCC2 retest ouab: 0.027*; HEK counter2: 0.019*

How did O=C(CCCNC(=O)/C(=C/c1ccc(F)cc1)NC(=O)c1ccccc1)OCc1ccccc1 do in these assays?
CHT allo act: inactive; Cl transport mod: -3.2*; CHT inh: inactive; Rad51 HR inh: 23; KCC2 secondary: 0.0075; KCC2 bumet counter: 0.0043; KCC2 sec2: 0.034; HEK counter1: 0.0067; KCC2 retest ouab: 0.018*; HEK counter2: 0.01

How did O=c1c2ccc(Cl)cc2[nH]c(=S)n1CCCN1CCOCC1 do in these assays?
CHT allo act: inactive; Cl transport mod: 6.5*; CHT inh: inactive; Rad51 HR inh: 6; KCC2 secondary: inconclusive; KCC2 bumet counter: 0.036*; KCC2 sec2: 0.033; HEK counter1: 0.015*; KCC2 retest ouab: 0.034*; HEK counter2: 0.011*

How did COc1ccccc1C(c1nnnn1CCc1ccccc1)N1CCN(c2ccccc2)CC1 (stereo not drawn) do in these assays?
CHT allo act: inactive; Cl transport mod: -4.4; CHT inh: inactive; Rad51 HR inh: -4

Results for Clc1ccccc1C(c1ccccc1)(c1ccccc1)n1ccnc1 ?
CHT allo act: inactive; Cl transport mod: -4.3*; CHT inh: inactive; Rad51 HR inh: 2; KCC2 secondary: 0.0095; KCC2 bumet counter: 0.0054; KCC2 sec2: 0.033; HEK counter1: 0.0057*; KCC2 retest ouab: 0.019; HEK counter2: 0.01

What do the screens show for `NC(=O)c1ccccc1NC(=O)Nc1ccccc1Cl`?
CHT allo act: inactive; Cl transport mod: -1.2; CHT inh: inactive; Rad51 HR inh: -10

How did O=c1c2cc3c(cc2[nH]c(=S)n1Cc1ccco1)OCO3 do in these assays?
CHT allo act: inactive; Cl transport mod: 6.5*; CHT inh: inactive; KCC2 secondary: inconclusive; KCC2 bumet counter: 0.027*; KCC2 sec2: 0.028; HEK counter1: 0.012*; KCC2 retest ouab: inconclusive; HEK counter2: 0.01*

Results for O=S(=O)(O)c1nc2ccccc2[nH]1 ?
CHT allo act: inactive; Cl transport mod: -0.022; CHT inh: inactive; Rad51 HR inh: 14

How did NC(N)=N/N=C/c1ccc(OCc2ccccc2Cl)cc1 do in these assays?
CHT allo act: inactive; CHT inh: inactive; Rad51 HR inh: -10

Results for N=c1c2c3c(sc2ncn1Cc1ccccc1)CCCC3 ?
CHT allo act: inactive; Cl transport mod: -0.4; CHT inh: inactive; Rad51 HR inh: 3

Results for O=C(CSc1nnc(Nc2ccccc2)s1)Nc1cccc(S(=O)(=O)N2CCCCC2)c1 ?
CHT allo act: inactive; Cl transport mod: -1.8; CHT inh: inactive; Rad51 HR inh: 7

How did COc1ccc(NC(=S)NC(=O)c2csnn2)cc1 do in these assays?
CHT allo act: inactive; Cl transport mod: 138*; CHT inh: inactive; Rad51 HR inh: 20; KCC2 secondary: 0.089*; KCC2 bumet counter: 0.11*; KCC2 sec2: 0.12*; HEK counter1: 0.13*; KCC2 retest ouab: 0.12*; HEK counter2: 0.12*

How did CCCCc1ccc(NC(=O)N2CCN(c3cc(C)nc4ccccc34)CC2)c(C)c1 do in these assays?
CHT allo act: inactive; CHT inh: inactive

How did O=C(Nc1ccc(-c2nc3ccccc3[nH]2)cc1)c1ccccc1NS(=O)(=O)c1ccc(F)cc1 do in these assays?
CHT allo act: inactive; Cl transport mod: -4.6*; CHT inh: inactive; Rad51 HR inh: -7; KCC2 secondary: 0.0077; KCC2 bumet counter: 0.0042; KCC2 sec2: 0.029; HEK counter1: 0.0073; KCC2 retest ouab: 0.015*; HEK counter2: 0.01

Results for Oc1c(Br)cc(C=Nc2ccc3nc(-c4ccccc4)[nH]c3c2)c(O)c1Br ?
CHT allo act: inactive; Cl transport mod: -3.5*; CHT inh: inactive; KCC2 secondary: 0.0071; KCC2 bumet counter: 0.0046; KCC2 sec2: 0.028; HEK counter1: 0.0062; KCC2 retest ouab: 0.013*; HEK counter2: 0.0087

Bioassay records: PubChem BioAssay, several laboratories
